NadD inh – NadD (S. aureus) enzyme inhibition. actives 0.78% (n = 360,000). purified NadD enzyme, colorimetric absorbance read-out. AID 602399. inhibition, % at 20 µM; in the data active means inhibition above about 26%
DSG3 Ab inh – blocks pemphigus antibody binding to human desmoglein-3 | P32926 | DSG3-coupled beads, scFv-anti-DSG3-GFP binding, flow cytometry; hits give low values | binding (percent of control), % at 10 µM | actives 0.48% (n = 310,000);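 active means binding more than 3 SD below its plate's average and above zero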;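 further: hits lower antibody fragment binding to DSG3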
Rce1 inh – inhibitors of yeast Ras-converting enzyme; yeast membranes, quenched prenylated peptide cleavage fluorescence; actives 0.27% (n = 290,000); calls only; AID 2563;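 active means fall in fluorescence gain of 50% or more versus controls, with final raw signal at or below 3038400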;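 further: plate controls were neutral control wells for no effect and wells lacking membranes for full effect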
Target sequence (Q03530 whole entry, looked up): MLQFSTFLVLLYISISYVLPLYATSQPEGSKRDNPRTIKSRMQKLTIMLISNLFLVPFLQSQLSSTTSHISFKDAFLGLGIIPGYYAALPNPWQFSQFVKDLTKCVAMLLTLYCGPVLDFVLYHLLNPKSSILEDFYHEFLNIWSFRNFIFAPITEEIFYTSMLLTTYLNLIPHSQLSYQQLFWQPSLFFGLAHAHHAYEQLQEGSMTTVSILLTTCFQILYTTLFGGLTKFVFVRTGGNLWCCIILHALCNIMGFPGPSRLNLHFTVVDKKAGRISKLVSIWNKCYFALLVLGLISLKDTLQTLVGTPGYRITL
HCV core dimer – blocks dimerization of HCV core protein; TR-FRET GST/Flag-core106 dimerization, 1536-well; inhibition, % at 5 µM; actives 0.33% (n = 300,000); AID 1899;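 active means inhibition above the mean of all tested compounds plus 3 SD, set per screening campaign, cut at about 45% in these data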
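Test system: GST/Flag-tagged HCV core106 proteins; Medium: KF-containing HEPES buffer, pH 7.45, DTT, CHAPS, BSA; Times: compound-protein-antibody incubation 4 h at 22.5 °C; Detection: TR-FRET 671 and 617 nm emission; Benchmarks: wells lacking GST-core106 and wells with excess unlabelled core106.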
TbMetRS inhib – blocks T. brucei methionyl-tRNA synthetase activity. purified T. brucei MetRS, ATP depletion, Kinase-Glo luminescence. inhibition, % at 11.9 µM. actives 0.4% (n = 360,000);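 active means inhibition above a per-plate cutoff of the control wells' mean inhibition plus 3 SD, cut at about 5.5% in these data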;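 further: 0% = DMSO wells median and 100% = median of wells with control inhibitor compound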
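technique = Kinase-Glo luminescence, ATP depletion format | system = purified MetRS (methionyl-tRNA synthetase) enzyme from Trypanosoma brucei | timing = 15 min preincubation, 2 h reaction, all 25 °C | evaluation = percent inhibition versus plate control medians | dosing = single dose, 11.9 µM final nominal, 0.9% final DMSO | also added = substrates ATP, L-methionine and bulk Escherichia coli tRNA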
Numbers without * were called inactive; i = inactive; . = no result shown; + = active, no number. Only some compounds are listed: those with a hit (about 1.9% of all), similar ones and a draw of the others.

SMILES | NadD inh | DSG3 Ab inh | Rce1 inh | HCV core dimer | TbMetRS inhib
Cc1ccc(C)c(NC(=O)CN(C)C(=O)c2ccncc2)c1 | -2 | 114 | i | 11 | 0
CCCCC[C@H](C)N1C[C@H](COCc2ccccc2)Oc2cc(N3CC[C@@H](O)C3)ccc2S1(=O)=O | -10 | . | . | . | -1
FC(F)(F)c1cc(Oc2ccccc2)ncc1-c1nnc(-c2ccccc2Cl)o1 | 6 | . | + | 5 | 0
O=C(Cc1ccccc1)NCCc1ccc(Cl)cc1Cl | 0 | 84 | i | 3 | 0
COc1ccc2[nH]c(=O)c(CN(C3CCCCC3)C(c3nnnn3Cc3ccco3)C(C)C)cc2c1 (configuration not stated) | 59* | 107 | i | 70* | 0
O=C(CCC1CCCC1)NNC(=O)COc1ccc(Br)cc1 | -3 | 98 | . | . | 0
Cc1nc(-n2ncc(C#N)c2N)c2c3c(sc2n1)CCC3 | -1 | 86 | i | 0 | 0
CCN(CC)CCNc1ccnc2cc(Cl)ccc12 | -3 | 130 | i | -4 | 0
Cn1nnnc1Sc1ncnc2scc(-c3ccccc3)c12 | 13 | 72 | i | 65* | 0
COc1cc(OC)c(/C=N/NC(=O)c2ccc(NC(C)=O)cc2)cc1Br | -1 | 74* | i | . | 0
CC(C)C[C@H](NC(=O)c1[nH]cnc1C(=O)Nc1ccc(CNC(=O)OC(C)(C)C)cc1)C(=O)OC(C)(C)C | 17 | 100 | i | -4 | 0
CC(Nc1nc(-c2ccc(F)cc2)cs1)c1nc2cc(Cl)c(Cl)cc2n1CCCO (configuration not stated) | 19 | 87* | i | -19 | 0
O=C1/C(=C\c2ccc(Br)o2)SC(=Nc2ccccc2)N1c1ccccc1 | 11 | . | i | 59* | 0
CCOc1ccccc1-c1c2cc(O)c(=O)cc-2oc2cc(O)c(O)cc12 | 27 | 96 | . | . | 0
COc1ccccc1/C=C/c1onc(C)c1S(=O)(=O)N1CCC(C(=O)NC2CCCCCC2)CC1 | 13 | 106 | i | -7 | 0
CCOC(=O)c1nnn(CC(=O)Nc2ccccc2)c1C(=O)OCC | 5 | 81 | . | 10 | 0
COc1cc(N)c(Cl)cc1C(=O)OCC(=O)N(C)C1CCCCC1 | -2 | . | . | . | 0
CC1CCc2c(sc(NC(=O)c3ccc(Cn4cc([N+](=O)[O-])cn4)o3)c2C#N)C1 (configuration not stated) | 14 | 103 | i | 85* | 0
O=C1NC(=Nc2ccc3ccccc3c2)S/C1=C/c1ccco1 | 34* | 98 | i | 43 | 0
COc1ccc(F)cc1C(=O)C1CCCN(Cc2cnc(N3CCCC3)s2)C1 (configuration not stated) | -2 | 101 | i | -4 | -2
COc1ccccc1-c1cc(-c2ccccc2)nc(SC(C(N)=O)c2ccccc2)c1C#N (configuration not stated) | 36* | 95 | i | 10 | -1
O=C(Nc1ccccc1)OCCOc1ccccc1 | -8 | 91 | i | -2 | -1
Cc1cnn(CCC(=O)NNC(=S)NCC(C)C)c1 | 2 | . | i | -5 | 0
CC(=O)Nc1ccc(S(=O)(=O)Nc2ccc(S(=O)(=O)N3CCCC3)cc2)cc1 | -3 | 100 | i | -4 | -1
C/C(=N\NC(=O)c1cccc([N+](=O)[O-])c1)c1ccco1 | -6 | 97 | i | -6 | 0
SMILES | NadD inh | DSG3 Ab inh | Rce1 inh | HCV core dimer | TbMetRS inhib
CS(=O)(=O)C1=NN2C(=N)/C(=C\c3ccc(OC(=O)c4ccco4)cc3)C(=O)N=C2S1 | 4 | 102 | i | 13 | 0
O=C(N/N=C/C=C/c1ccccc1[N+](=O)[O-])c1ccncc1 | 5 | 109 | i | -2 | 0
Cc1ccc(C)c(-n2sc3ccc(F)cc3c2=O)c1 | 16 | 55* | . | . | 0
O=C(Nc1nnc(C23CC4CC(CC(C4)C2)C3)s1)c1ccco1 | 2 | 71* | i | 1 | 0
O=C(Nc1nc(-c2ccco2)c(-c2ccco2)s1)C1CCC1 | 9 | 118 | i | 8 | -1
CCN(CC)c1ccc2nc3c4ccccc4c(=O)cc-3oc2c1 | . | . | i | . | .
Cc1ccccc1NC(=O)c1c(C)[nH]c(=S)c(C#N)c1-c1ccc(Cl)cc1 | 18 | 116 | i | 12 | 1
O=C(Cn1cnc2sc(-c3ccccc3)cc2c1=O)NCc1ccco1 | 1 | 116 | . | 65* | -2
O=C(COc1ccc([N+](=O)[O-])cc1)NNC(=O)Nc1ccc([N+](=O)[O-])cc1 | -4 | 102 | i | 5 | 0
COc1ccc(N=C2NC(=O)/C(=C\C=C\c3ccco3)S2)cc1 | 36* | 86 | i | . | 0
COC(=O)[C@@]12C[C@@H](CC(=O)N3CCSCC3)C(=O)N(Cc3ccccc3)C1=CCC(C)(C)C2 | . | . | . | . | -1
CCn1c(SCC(=O)Nc2nc(C)cs2)nnc1C(NC(=O)c1ccccc1Cl)C(C)C (configuration not stated) | 3 | 106 | i | 0 | -1
Cc1cc(C(=O)NCC(=O)OCC(=O)N(C2CCCCC2)C2CCCCC2)ccc1[N+](=O)[O-] | -3 | 104 | i | 12 | 0
CCOc1ccc(C2C(C(=O)OC)=CN(C(C)c3ccccc3)C=C2C(=O)OC)cc1 (configuration not stated) | -9 | 90 | + | 3 | 0
CCC(=O)N1CCN(c2ccc(NC(=O)c3ccc4c(c3)OCCO4)cc2)CC1 | 8 | 76* | i | -1 | 0
CC(/C=C1\SC(=S)N(CC(=O)N2CCN(c3ccccc3)CC2)C1=O)=C\c1ccccc1 | 18 | 98 | i | 50* | 0
Cc1cc(C)cc(N2CC(O)=C(c3nc4ccccc4c(=O)[nH]3)C2=N)c1 | 6 | 96 | + | 2 | 0
Cc1ccc(-n2nnnc2SCC(=O)c2c(N)n(CC(C)C)c(=O)n(C)c2=O)cc1 | 4 | 84* | i | 2 | -1
Cc1ccc(-n2nc3c(c2NC(=O)C(C)(C)C)CSC3)c(C)c1 | 7 | 97 | i | 4 | -1
CC(=O)c1cc2c(cc1NC(=O)c1ccc(Cl)cc1)OCCO2 | 15 | 31* | i | 4 | -1
Cn1c(SCC(=O)N/N=C/c2cccs2)nc2ccccc21 | -6 | 91 | i | 1 | 0
COc1cccc(C2CC(=O)C3=C(C2)Nc2ccccc2N(C(=O)CCC(=O)O)C3c2ccc(F)cc2)c1 (configuration not stated) | 6 | 100 | + | 2 | 1
CC1CCc2c(sc(NC(=O)/C=C/c3cccs3)c2C(=O)O)C1 (configuration not stated) | -5 | 59* | i | -2 | -1
COc1ccc(CNS(=O)(=O)c2cc3c(cc2C)N(C)CCO3)cc1 | -3 | 105 | i | 5 | 0
CCOC(=O)c1nn(-c2ccccc2F)c(C)c1C(C)=O | 3 | 99 | i | 2 | 0
CN(C)S(=O)(=O)c1ccc2c(c1)C(=NNC(N)=O)c1cc(S(=O)(=O)N(C)C)ccc1-2 | 1 | 86 | i | . | 0
CCCCCCCCCCCCCCCC[n+]1cccc2ccccc21 | 53* | . | . | -11 | -1
CC1=CCC(C(=O)O)(C(=O)N/N=C/c2cccs2)C(c2ccc(F)cc2)C1 (configuration not stated) | -3 | 99 | i | -4 | -1
Cc1ccccc1NC(=S)NCc1ccc2c(c1)cc(C)n2C | 2 | 66* | i | 7 | 0

Screening data (PubChem)
